Most compounds without a hit are left out; they make up all but 1.9% or so of the library.
MsrA inh = inhibits bovine methionine sulfoxide reductase A; purified bovine MsrA, absorbance read-out; inhibition, % at 15.5 µM; actives 0.75% (n = 360,000); AID 651718;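 note: 0% = vehicle wells with enzyme and 100% = reference inhibitor wells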
N-glyco inh = N-linked glycosylation inhibition; reporter increase, % at 12.5 µM; actives 0.23% (n = 360,000); D54 ERlucT glycosylation luciferase reporter, 24 h; percent of 100 nM tunicamycin response;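 active = mean luciferase reporter signal, scaled so untreated is 0 and the glycosylation-blocking control 100, at or above a set limit in every replicate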;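 note: luciferase carries N-glycosylation sites so blocking glycosylation raises the light; 0% = median of neutral control wells and 100% = median of 100 nM tunicamycin wells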
Vif imaging = HIV Vif inhibition. inhibition, % at 7.49 µM. actives 0.35% (n = 340,000). HEK293T cells, Vif self-association by quenched fluorescence, imaging, 24 h; in the data active = inhibition above about 50%, passing the limit was not always enough
UCH37 DUB inh = human UCH37 deubiquitinating enzyme inhibition | inhibition, % (no concentration beside the values) | actives 0.33% (n = 330,000) | Q9Y5K5 | purified proteasome/UCH37, Ub-AMC cleavage fluorescence;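 active = mean inhibition over replicate wells above about 20%, limit read from the data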;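 note: 0% = compound-free wells with enzyme and 100% = wells lacking proteasome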
Target sequence (Q9Y5K5 whole entry, looked up): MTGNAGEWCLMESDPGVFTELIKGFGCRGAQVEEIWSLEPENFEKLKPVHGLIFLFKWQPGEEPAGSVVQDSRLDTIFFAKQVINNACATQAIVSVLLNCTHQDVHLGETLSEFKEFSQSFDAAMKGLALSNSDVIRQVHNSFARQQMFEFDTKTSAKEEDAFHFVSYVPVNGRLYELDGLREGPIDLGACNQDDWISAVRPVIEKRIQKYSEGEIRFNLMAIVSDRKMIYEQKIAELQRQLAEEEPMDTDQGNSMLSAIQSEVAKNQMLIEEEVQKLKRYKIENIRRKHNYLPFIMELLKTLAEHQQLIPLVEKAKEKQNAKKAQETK
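Reagent: Ub-AMC substrate; assay system: Proteasome-associated human UCH37 deubiquitinase; controls: no-proteasome and no-compound wells; read-out: % inhibition of Ub-AMC cleavage fluorescence; timing: 30 min preincubation with enzyme, 25 min cleavage at room temperature; signal: AMC fluorescence from Ub-AMC cleavage, excitation 355 nm, emission 460 nm; buffer or medium: Tris-HCl pH 7.4 plus ovalbumin, ATP-MgCl2, DTT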
aDG glyco act = alpha-DG glycosylation activation; Pro5-aDG cells, alpha-DG glycosylation AlphaScreen (IIH6); 0% Pro5, 100% B10-LARGE cell signal; activation, % at 10 µM; actives 0.22% (n = 360,000); AID 624168;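 active = activation of at least 8% versus controls, or a plate z-score of at least 8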;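 note: Pro5 are CHO cells carrying HIG-tagged alpha-DG that lacks glycosylation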
bovine MsrA act = bovine methionine sulfoxide reductase A activation. purified bovine MsrA, absorbance read-out. activation, % at 10.6 µM. actives 0.3% (n = 360,000); in the data active = activation above about 7.5%;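 note: 0% = vehicle and 100% = reference activator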
MsrA conf = confirmation of bovine MsrA inhibitors. inhibition, % at 15.5 µM. actives 41% (n = 2,300). purified bovine MsrA, absorbance read-out. shares compounds with MsrA inh;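 note: coupled to thioredoxin reductase with NADPH and selenocystamine and DMSO as substrate; 0% = vehicle only and 100% = full effect of reference inhibitor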
Starred values were filed as active, the others as inactive; i = inactive; . = no result shown. Cut-off read from the data, not from the text of the source, unless noted: active = inhibition above about 4.5%; inactive = the rest.

SMILES	MsrA inh	N-glyco inh	Vif imaging	UCH37 DUB inh	aDG glyco act	bovine MsrA act	MsrA conf
Cc1cc(C)nc(N=C(N)N2CCc3ccccc32)n1	.	.	.	3.8	.	.	.
CCCC[n+]1ccc(-c2nc3ccc([N+](=O)[O-])cc3[nH]2)cc1	4.8*	0.5	-4.9	12.3	0.0	0.0	3.8
CCc1occc(=O)c1Oc1cc(NN2CCCCC2)c([N+](=O)[O-])cc1[N+](=O)[O-]	13.4*	-0.9	-2.2	3.0	0.0	-4.1	9.0*
O=C1N/C(=C/c2ccc(N3CCCC3)cc2)C(=O)N1c1ccccc1	-0.3	-1.1	5.5	1.2	0.2	2.3	.
O=C(COc1ccccc1-c1ccccc1)NN=Cc1ccccn1	.	.	.	3.2	.	.	.
CCOC(=O)C(/C=C(\C#N)C(=O)OCC)=C(/N)N1CCN(c2c(C)cccc2C)CC1	1.3	-3.1	2.1	-3.0	-0.2	-1.5	.
Cc1ccc(S(=O)(=O)/C(=C/Cl)NC(=O)c2ccccc2)cc1	0.7	-1.1	0.5	5.6	1.5	-5.5	.
CCOc1cc(/C=N\NC(=O)c2ccc(C)nc2)cc([N+](=O)[O-])c1O	8.0*	1.3	-6.6	.	0.0	-3.2	6.4*
Cc1ccc(N(C)S(=O)(=O)c2cccc(C(=O)Oc3ccc4c(C)cc(=O)oc4c3)c2)cc1	4.8*	1.5	0.2	i	-0.3	-2.0	1.9
CCOC(=O)N/N=C/c1ccc(N2CCOCC2)s1	5.3*	2.7	2.6	.	-0.2	-11.7	5.7*
COc1ccc(/C=C/C(=O)Nc2ccc(-n3nncc3-c3ccc(OC)c(OC)c3)cc2)cc1OC	5.1*	-0.6	-0.9	-46.0	0.2	-1.8	4.4
COc1ccc(C=NNC(=O)CNC(=O)c2ccc(S(=O)(=O)N3CCCC3)cc2)c(OC)c1	.	.	.	5.3	.	.	.
Cc1cccc(C=NNC(=O)c2ccncc2)n1	.	.	.	3.1	.	.	.
COc1ccccc1NC(=O)C(=NO)C(C)=NO	.	.	.	2.9	.	.	.
CC1CCCCN1C(=O)CN1C(=O)c2ccccc2S1(=O)=O (configuration not stated)	0.8	-0.3	41.8	5.7	0.1	-5.3	.
Nc1nc2nccc(-c3ccco3)n2n1	6.1*	4.2	-1.2	i	0.0	-5.1	3.3
COc1ccc(N(CC(=O)NN=Cc2ccccc2F)S(=O)(=O)c2ccccc2)cc1	.	.	.	1.7	.	.	.
COCCNC(=O)/C(C#N)=C/c1ccc(C)o1	6.8*	-0.6	-14.8	16.7	-0.1	-14.7	3.1
CC1(C)OC(c2ccccc2)=C/C(=C\C=N\NC(=O)c2ccncc2)O1	3.1	-2.2	-4.4	.	-0.2	-3.3	.
Cc1cc(C)c[n+](-c2[nH]c(=O)sc2/C=N/N=C(\[O-])c2cccnc2)c1	5.6*	1.6	-6.7	.	-0.2	-10.1	4.5
CC1(C)CC(=O)C=C(Nc2ccc(S(N)(=O)=O)cc2)C1	4.9*	-0.2	5.4	6.9	-0.2	-6.9	2.9
CCOc1ccc(C(O)c2nccn2Cc2ccccc2)cc1 (configuration not stated)	8.8*	0.8	3.7	2.2	0.0	-7.8	4.5
COC(=O)NN=Cc1cn(CCCOc2ccc(C)cc2)c2ccccc12	.	.	.	4.6	.	.	.
COc1cc(/C=N/NC(=O)c2ccncc2)cc(OC)c1OC	1.7	1.9	18.1	.	0.0	-2.8	.
COc1ccc(CNC(=O)c2ccc(=O)oc2)cc1OC	9.9*	0.0	2.5	14.6	-0.1	-7.3	8.7*
SMILES	MsrA inh	N-glyco inh	Vif imaging	UCH37 DUB inh	aDG glyco act	bovine MsrA act	MsrA conf
Cc1ccc2[nH]c(=O)c(CN(Cc3cccnc3)Cc3nnnn3CCN3CCOCC3)cc2c1	5.1*	2.5	7.1	-7.2	-0.2	-1.3	1.7
Cc1ccccc1NC1=C/C(=N\S(=O)(=O)c2ccc(C(=O)O)cc2)c2ccccc2C1=O	18.9*	4.1	6.7	94.4*	0.5	-2.3	20.7*
O=Cc1ccc(-c2cccs2)s1	2.0	-8.3	-9.6	.	-0.2	-3.8	.
CC1=C(c2ccc(F)cc2)[N+](=O)C(C)(C)N1[O-]	4.8*	1.2	5.3	6.6	0.0	-11.4	0.2
Cc1ccc(C(=O)N=c2sccn2C)cc1S(=O)(=O)N1CCOCC1	6.0*	-0.7	2.6	7.5	-0.2	-2.8	3.1
COc1ccc(NC(=O)c2cccn(CC=C(C)C)c2=O)cc1	4.7*	-0.3	-3.2	4.5	0.1	-4.7	2.0
O=C(CN1CCN(S(=O)(=O)c2ccc(Br)cc2)CC1)NN=Cc1cc([N+](=O)[O-])ccc1Cl	.	.	.	3.8	.	.	.
CCCCc1ccc(S(=O)(=O)NC(=O)C2(C)CCN2C(=O)CCc2cccs2)cc1 (configuration not stated)	-1.1	1.4	4.8	.	0.0	-2.2	.
COc1cc(C(=O)NN=Cc2ccc(N(C)C)cc2)cc(OC)c1OC	5.1*	9.7	2.6	.	0.0	-5.0	5.1*
O=S(=O)(Nc1nc2ccccc2nc1OCC(F)(F)F)c1cccs1	4.9*	-0.2	-3.9	2.6	0.0	-1.8	0.7
Cc1ccc(/C=N/NC(=O)c2cccc([N+](=O)[O-])c2)o1	5.2*	-0.1	-4.3	.	-0.1	-3.2	4.9*
Cc1nc2ccc(-c3nc4ccc(N)cc4[nH]3)cc2[nH]1	3.5	-5.1	1.9	i	-0.2	-4.3	.
O=C(Cn1cnc([N+](=O)[O-])c1)Nc1ccc(F)c(Cl)c1	0.6	1.2	0.6	2.7	0.0	-3.2	.
Cn1cc([N+](=O)[O-])c(C(=O)N/N=C/c2ccc3c(c2)OCO3)n1	4.9*	0.5	4.7	.	-0.2	-3.2	2.6
CCOc1cc(C=NNC(=O)c2cccc(S(=O)(=O)N3CCCC3)c2)ccc1OCC(=O)N(C)C	.	.	.	2.9	.	.	.
Cc1csc(NC(=O)CSc2nc(C)cs2)n1	0.2	-0.4	.	3.8	0.2	-1.1	.
COc1cccc(/C=N/n2c(CO)nc3ccccc32)c1OC	10.3*	-0.2	-3.9	.	-0.2	-1.4	13.0*
O=S(=O)(N=C(Sc1ccc(Cl)cc1)c1ccccc1)c1ccccc1	.	.	.	2.2	.	.	.
Cc1c(N=C/C=C2\N(C)c3ccccc3C2(C)C)c(=O)n(-c2ccccc2)n1C	6.1*	-0.7	2.1	15.2	0.0	-9.4	4.9*
CC(C)Oc1ccc(C=NNC(N)=S)cc1	.	.	.	4.1	.	.	.
c1ccc2nc3ccccc3nc2c1	0.3	15.7	-3.5	7.8	1.3	-1.4	.
COc1ccc(-c2nn(CCC(=O)O)cc2/C=C2\SC(N)=NC2=O)cc1OC	5.6*	0.8	3.5	.	-0.1	-4.5	3.0
Oc1c(Br)cc(/C=N/Nc2ccc(Cl)nn2)cc1Br	5.9*	-2.2	-16.5	.	0.3	-6.2	3.4

Screens deposited in PubChem by several laboratories.
